ChEMBL document CHEMBL3045796, “Neonicotinoid insecticides: molecular features conferring selectivity for insect versus mammalian nicotinic receptors” (J Agric Food Chem, 2000)

Columns and labels:
[1] = test system: Musca domestica; test: Toxicity against Musca domestica (house fly) dosed with compound through intra-thoracic injection pre-treated with 100 ug/g metabolic detoxification inhibitor O-propyl O-(2-propynyl)phenylphosphonate; format: functional
[2] = biological target: Neuronal acetylcholine receptor subunit alpha-3 (Homo sapiens, UniProt P32297); test: Inhibition of [3H]nicotine binding to alpha3 nicotinic acetylcholine receptor in Homo sapiens (human) SH-SY5Y cells co-expressing beta2beta4alpha5 Nicotinic acetylcholine receptor subunits; format: cell-based
Sequence of Neuronal acetylcholine receptor subunit alpha-3 (P32297 whole entry): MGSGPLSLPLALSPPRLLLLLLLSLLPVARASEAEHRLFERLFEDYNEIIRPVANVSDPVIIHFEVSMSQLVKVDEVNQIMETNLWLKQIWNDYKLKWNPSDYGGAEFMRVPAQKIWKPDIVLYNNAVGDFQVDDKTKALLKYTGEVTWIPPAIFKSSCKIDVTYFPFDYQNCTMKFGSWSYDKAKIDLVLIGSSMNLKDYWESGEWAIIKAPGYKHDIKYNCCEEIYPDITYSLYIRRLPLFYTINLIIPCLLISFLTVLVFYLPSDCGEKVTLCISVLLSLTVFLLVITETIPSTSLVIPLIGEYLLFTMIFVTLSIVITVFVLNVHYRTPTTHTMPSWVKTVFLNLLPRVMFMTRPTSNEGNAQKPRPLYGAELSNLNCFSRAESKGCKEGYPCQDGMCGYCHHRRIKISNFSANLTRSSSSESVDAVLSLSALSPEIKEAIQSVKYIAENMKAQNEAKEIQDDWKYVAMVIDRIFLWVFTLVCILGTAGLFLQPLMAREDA

[3] = biological target: Neuronal acetylcholine receptor subunit alpha-7 (Homo sapiens, UniProt P36544); test: Inhibition of [125I]alpha-BGT binding to alpha7 nicotinic acetylcholine receptor in Homo sapiens (human) SH-SY5Y cells
Sequence of Neuronal acetylcholine receptor subunit alpha-7 (P36544 whole entry): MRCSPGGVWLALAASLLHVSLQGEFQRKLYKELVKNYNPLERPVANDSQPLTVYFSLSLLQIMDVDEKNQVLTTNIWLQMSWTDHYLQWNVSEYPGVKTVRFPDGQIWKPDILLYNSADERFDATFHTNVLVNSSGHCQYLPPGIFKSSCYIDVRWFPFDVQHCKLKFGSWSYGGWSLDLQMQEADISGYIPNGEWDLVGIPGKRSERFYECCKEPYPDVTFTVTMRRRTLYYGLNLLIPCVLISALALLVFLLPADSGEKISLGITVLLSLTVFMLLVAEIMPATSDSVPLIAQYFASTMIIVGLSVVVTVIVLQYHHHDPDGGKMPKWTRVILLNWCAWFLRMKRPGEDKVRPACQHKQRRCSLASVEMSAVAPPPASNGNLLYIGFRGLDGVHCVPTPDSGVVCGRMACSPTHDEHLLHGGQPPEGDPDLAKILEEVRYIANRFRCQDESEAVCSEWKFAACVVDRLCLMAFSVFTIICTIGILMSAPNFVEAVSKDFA

[4] = biological target: T1, Acetylcholine receptor subunit beta-like 2 (Drosophila melanogaster, UniProt P25162); test: Inhibition of [3H]IMI binding to Drosophila melanogaster neuronal acetylcholine receptor
T1 sequence (P25162 whole entry): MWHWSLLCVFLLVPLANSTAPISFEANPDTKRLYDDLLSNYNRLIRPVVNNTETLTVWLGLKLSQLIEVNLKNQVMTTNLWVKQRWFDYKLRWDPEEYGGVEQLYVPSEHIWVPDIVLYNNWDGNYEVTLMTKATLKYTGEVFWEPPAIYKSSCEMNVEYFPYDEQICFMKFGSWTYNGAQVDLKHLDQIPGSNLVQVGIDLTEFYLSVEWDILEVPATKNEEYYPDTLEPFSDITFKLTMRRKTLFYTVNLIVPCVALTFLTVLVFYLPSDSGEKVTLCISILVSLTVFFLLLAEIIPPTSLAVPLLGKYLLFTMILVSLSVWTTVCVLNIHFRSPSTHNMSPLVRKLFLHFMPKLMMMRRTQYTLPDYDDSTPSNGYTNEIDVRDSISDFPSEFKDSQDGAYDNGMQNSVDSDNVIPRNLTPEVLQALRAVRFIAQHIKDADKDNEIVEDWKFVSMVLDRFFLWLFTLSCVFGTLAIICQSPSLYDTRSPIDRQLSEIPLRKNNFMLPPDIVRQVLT

[5] = biological target: Acetylcholine receptor subunit alpha (Homo sapiens, UniProt P02708+P07510+P11230+Q07001); test: Inhibition of [125I]alpha-BGT binding to alpha1 nicotinic acetylcholine receptor in Homo sapiens (human) TE671 cells co-expressing gammaalpha1deltabeta1 nicotinic acetylcholine receptor subunits
Sequence of Acetylcholine receptor subunit alpha (P02708 whole entry, one chain of several): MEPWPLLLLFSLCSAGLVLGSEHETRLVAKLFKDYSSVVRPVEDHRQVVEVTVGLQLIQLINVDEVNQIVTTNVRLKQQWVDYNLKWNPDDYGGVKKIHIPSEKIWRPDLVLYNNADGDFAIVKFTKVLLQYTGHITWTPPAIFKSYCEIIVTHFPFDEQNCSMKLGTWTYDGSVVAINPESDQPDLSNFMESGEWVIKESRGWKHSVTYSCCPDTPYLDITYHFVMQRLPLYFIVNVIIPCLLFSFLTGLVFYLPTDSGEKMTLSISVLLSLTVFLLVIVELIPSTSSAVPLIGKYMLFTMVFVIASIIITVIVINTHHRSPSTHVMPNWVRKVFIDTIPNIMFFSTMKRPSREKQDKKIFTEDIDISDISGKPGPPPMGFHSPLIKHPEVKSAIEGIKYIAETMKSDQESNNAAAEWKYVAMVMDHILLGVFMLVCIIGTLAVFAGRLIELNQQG

[6] = biological target: Neuronal acetylcholine receptor subunit alpha-4 (Mus musculus, UniProt O70174); test: Inhibition of [3H]nicotine binding to alpha4 nicotinic acetylcholine receptor in Mus musculus (mouse) M10 cells co-expressing beta2 nicotinic acetylcholine receptor subunits; format: cell-based
Sequence of Neuronal acetylcholine receptor subunit alpha-4 (O70174 whole entry): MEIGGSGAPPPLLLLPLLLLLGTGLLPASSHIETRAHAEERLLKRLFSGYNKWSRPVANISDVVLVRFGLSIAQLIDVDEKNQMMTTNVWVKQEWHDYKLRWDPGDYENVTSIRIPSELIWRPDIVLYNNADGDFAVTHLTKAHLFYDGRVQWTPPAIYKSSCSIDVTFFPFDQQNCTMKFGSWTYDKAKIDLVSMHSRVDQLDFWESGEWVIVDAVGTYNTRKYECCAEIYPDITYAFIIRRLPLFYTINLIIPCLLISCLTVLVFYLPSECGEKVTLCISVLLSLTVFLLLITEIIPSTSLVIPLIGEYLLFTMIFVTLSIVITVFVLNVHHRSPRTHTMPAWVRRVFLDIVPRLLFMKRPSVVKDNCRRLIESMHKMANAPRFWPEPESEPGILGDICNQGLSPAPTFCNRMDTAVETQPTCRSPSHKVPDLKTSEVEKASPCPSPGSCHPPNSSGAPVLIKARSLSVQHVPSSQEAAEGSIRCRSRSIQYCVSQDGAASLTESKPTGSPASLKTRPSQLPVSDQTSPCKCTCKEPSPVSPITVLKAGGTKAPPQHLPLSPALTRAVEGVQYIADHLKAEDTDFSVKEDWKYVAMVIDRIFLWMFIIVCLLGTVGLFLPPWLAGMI

[7] = Toxicity in ip dosed Mus musculus (mouse); format: organism-based; conditions: in vivo
[8] = Retention time under acidic conditions using H20/MeOH mobile phase containing 0.1% TFA (1:1) by HPLC method; format: physicochemical
Outline: (§1)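 Reversed-phase HPLC at a flow rate of 0.7 mL/min, with a void volume of 2.46 min. Each retention time is the mean of three runs under that mobile-phase condition.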

[9] = Retention time under basic conditions using 20 mM Na2HPO4 (pH9.9)/MeOH (1:1) mobile phase by HPLC method; format: physicochemical; conditions: buffer, pH 9.9; outline: as §1
[10] = Retention time under neutral conditions using H20/MeOH (1:1) mobile phase by HPLC method; format: physicochemical; outline: as §1
[11] = biological target: Acetylcholine receptor subunit alpha (Homo sapiens) (UniProt P02708); test: Inhibition of […] binding to alpha1 nicotinic acetylcholine receptor in Homo sapiens (human) TE671 cells co-expressing gammaalpha1deltabeta1 nicotinic acetylcholine receptor at >300 uM; format: cell-based; conditions: TE-671
Sequence of Acetylcholine receptor subunit alpha (Homo sapiens) (P02708 whole entry): as the sequence (P02708 whole entry, one chain of several) above

Q: Which results are given for O=[N+]([O-])/C=C1/NCCCN1Cc1ccc(Cl)nc1?
A: LD50 [1]: 0.08 mg/kg; IC50 [2]: 0.18 µM; IC50 [3]: 1 µM; IC50 [4]: 0.00037 µM; IC50 [5]: 81 µM; IC50 [6]: 80 nM; LD50 [7]: 10 mg/kg

Q: With N=c1sccn1Cc1ccc(Cl)nc1 as the molecule, how does the LD50 [1] read?
A: Its LD50 is over 5 mg/kg.

Q: What about the Retention_time [8] of the same molecule?
A: Its Retention_time is 2.98 min.

Q: And the IC50 [3]?
A: The IC50 was 4 µM.

Q: What about the IC50 [4] of the same molecule?
A: Its IC50 is 0.185 µM.

Q: And the IC50 [5]?
A: The IC50 was 8 µM.

Q: What about the IC50 [6] of the same molecule?
A: The IC50 was 1.4 nM.

Q: And the Retention_time [9]?
A: Its Retention_time is 4.21 min.

Q: What about the Retention_time [10] of the same molecule?
A: The Retention_time was 3.02 min.

Q: What about the LD50 [7] of the same molecule?
A: Its LD50 is 0.7 mg/kg.

Q: Which LD50 [1] does the source give for Clc1ccc(C2CC3CCC2N3)cn1 (racemic) [EPIBATIDINE] here?
A: The LD50 was over 25 mg/kg.

Q: What about the IC50 [3] of the same molecule?
A: The IC50 was 0.031 µM.

Q: And the IC50 [4]?
A: Its IC50 is 0.43 µM.

Q: And the IC50 [5]?
A: The IC50 was 0.16 µM.

Q: And the IC50 [6]?
A: The IC50 was 0.037 nM.

Q: What about the LD50 [7] of the same molecule?
A: The LD50 was 0.06 mg/kg.

Q: What does the source list for N=C1SCCN1Cc1ccc(Cl)nc1 [DESCYANOTHIACLOPRID]?
A: LD50 [1]: > 5 mg/kg; Retention_time [8]: 2.84 min; IC50 [3]: 6 µM; IC50 [4]: 0.2 µM; IC50 [5]: 6 µM; IC50 [6]: 4.4 nM; Retention_time [9]: 4.23 min; Retention_time [10]: 3 min; LD50 [7]: 0.7 mg/kg

Q: With N=C1NCCN1Cc1ccc(Cl)nc1 [DESNITROIMIDACLOPRID] as the molecule, how does the LD50 [1] read?
A: The LD50 was over 5 mg/kg.

Q: And the Retention_time [8]?
A: The Retention_time was 2.8 min.

Q: And the IC50 [2]?
A: Its IC50 is 0.014 µM.

Q: And the IC50 [3]?
A: The IC50 was 9.9 µM.

Q: What about the IC50 [4] of the same molecule?
A: The IC50 was 1.53 µM.

Q: And the IC50 [5]?
A: The IC50 was 11 µM.

Q: And the IC50 [6]?
A: Its IC50 is 8.2 nM.

Q: What about the Retention_time [9] of the same molecule?
A: Its Retention_time is 4.24 min.

Q: What about the Retention_time [10] of the same molecule?
A: Its Retention_time is 2.9 min.

Q: And the LD50 [7]?
A: Its LD50 is 6 mg/kg.

Q: For O=[N+]([O-])/N=C1\NCCN1Cc1ccc(Cl)nc1 [IMIDACLOPRID], which LD50 [1] is on record?
A: The LD50 was 0.02 mg/kg.

Q: And the inhibition [11]?
A: Its inhibition is 39%.

Q: Which results are given for O=[N+]([O-])NC1=NCCN1Cc1ccc(Cl)nc1 [IMIDACLOPRID]?
A: Retention_time [8]: 4.87 min; IC50 [2]: 14 µM; IC50 [3]: 270 µM; IC50 [4]: 0.0046 µM; IC50 [5]: > 300 µM; IC50 [6]: 2600 nM; Retention_time [9]: 4.82 min; Retention_time [10]: 4.84 min; LD50 [7]: 40 mg/kg

Q: What does the source list for CN1CCC[C@H]1c1cccnc1 [NICOTINE]?
A: LD50 [1]: > 50 mg/kg; Retention_time [8]: 3.16 min; IC50 [4]: 4 µM; IC50 [5]: 21 µM; Retention_time [9]: 11.23 min; Retention_time [10]: 3.18 min; LD50 [7]: 6 mg/kg

Q: With N#C/N=C1\SCCN1Cc1ccc(Cl)nc1 [THIACLOPRID] as the molecule, how does the LD50 [1] read?
A: The LD50 was 0.03 mg/kg.

Q: What about the Retention_time [8] of the same molecule?
A: The Retention_time was 6.07 min.

Q: What about the IC50 [3] of the same molecule?
A: The IC50 was 100 µM.

Q: And the IC50 [4]?
A: Its IC50 is 0.0027 µM.

Q: What about the IC50 [5] of the same molecule?
A: The IC50 was 120 µM.

Q: And the IC50 [6]?
A: Its IC50 is 860 nM.

Q: What about the Retention_time [9] of the same molecule?
A: Its Retention_time is 6.05 min.

Q: And the Retention_time [10]?
A: Its Retention_time is 6.06 min.

Q: What about the LD50 [7] of the same molecule?
A: The LD50 was 25 mg/kg.
